In ChEMBL document CHEMBL1124946, “Cephalosporins to carbapenems: 1-oxygenated carbapenems and carbapenams” (1990):

Legend:
Citrobacter koseri [1] = experiment: In vitro minimal inhibitory concentration (MIC) in brain-heart infusion broth in the presence of hog liver esterase(1:1.5) in Citrobacter diversus 031; assay type: functional
In short: (§1)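 Two-fold serial broth dilution in brain-heart infusion broth. POM ester prodrugs were incubated with hog liver esterase (1:1.5) in the broth so the ester is converted in situ to the free acid. The MIC is the lowest concentration that inhibits growth.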

Klebsiella pneumoniae [2] = experiment: In vitro minimal inhibitory concentration in brain-heart infusion broth in presence of hog liver esterase(1:1.5) in Klebsiella pneumoniae 079; assay type: functional; in short: as §1
Escherichia coli [3] = experiment: In vitro minimal inhibitory concentration (MIC) in brain-heart infusion broth in the presence of hog liver esterase(1:1.5) in Escherichia coli 266; assay type: functional; in short: as §1
Pseudomonas aeruginosa = experiment: In vitro minimal inhibitory concentration (MIC) in brain-heart infusion broth in the presence of hog liver esterase(1:1.5) in Pseudomonas aeruginosa 104; assay type: functional; in short: as §1
Staphylococcus aureus [4] = experiment: In vitro minimal inhibitory concentration (MIC) in brain-heart infusion broth in the presence of hog liver esterase(1:1.5) in Staphylococcus aureus 005; assay type: functional; in short: as §1
[5] = In vitro minimal inhibitory concentration (MIC) in brain-heart infusion broth in the presence of hog liver esterase(1:1.5) in Serr. marc. 095; assay type: functional; conditions: Serratia marcescens; in short: as §1
Morganella morganii = experiment: In vitro minimal inhibitory concentration (MIC) in brain-heart infusion broth in the presence of hog liver esterase(1:1.5) in Morganella morganii 001; assay type: functional; in short: as §1
Staphylococcus aureus [6] = experiment: In vitro minimal inhibitory concentration (MIC) in brain-heart infusion broth in the presence of hog liver esterase(1:1.5) in Staphylococcus aureus 400; assay type: functional; in short: as §1
Enterobacter cloacae [7] = experiment: In vitro minimal inhibitory concentration (MIC) in brain-heart infusion broth in the presence of hog liver esterase(1:1.5) in […] 009; assay type: functional; in short: as §1
Escherichia coli [8] = experiment: In vitro minimal inhibitory concentration (MIC) in brain-heart infusion broth in the presence of hog liver esterase(1:1.5) in Escherichia coli 129; assay type: functional; in short: as §1
Streptococcus pyogenes = experiment: In vitro minimal inhibitory concentration (MIC) in brain-heart infusion broth in the presence of hog liver esterase(1:1.5) in Streptococcus pyogenes 203; assay type: functional; in short: as §1
Haemophilus influenzae = experiment: In vitro minimal inhibitory concentration (MIC) in brain-heart infusion broth in the presence of hog liver esterase(1:1.5) in Haemophilus influenzae 012
Klebsiella pneumoniae [9] = experiment: In vitro minimal inhibitory concentration (MIC) in brain-heart infusion broth in the presence of hog liver esterase(1:1.5) in Klebsiella pneumoniae 009; assay type: functional; in short: as §1
Klebsiella pneumoniae [10] = experiment: In vitro minimal inhibitory concentration in brain-heart infusion broth in the presence of hog liver esterase(1:1.5) in Klebsiella pneumoniae 079; assay type: functional; in short: as §1
Citrobacter koseri [11] = experiment: In vitro minimal inhibitory concentration in brain-heart infusion broth in presence of hog liver esterase(1:1.5) in Citrobacter diversus 031; assay type: functional; in short: as §1
Enterobacter cloacae [12] = experiment: In vitro minimal inhibitory concentration in brain-heart infusion broth in the presence of hog liver esterase(1:1.5) in […] 009; assay type: functional; in short: as §1

Row | Structure (SMILES) | MIC (Citrobacter koseri [1]) [µg/mL] | MIC (Klebsiella pneumoniae [2]) [µg/mL] | MIC (Escherichia coli [3]) [µg/mL] | MIC (Pseudomonas aeruginosa) [µg/mL] | MIC (Staphylococcus aureus [4]) [µg/mL] | MIC [5] [µg/mL] | MIC (Morganella morganii) [µg/mL] | MIC (Staphylococcus aureus [6]) [µg/mL] | MIC (Enterobacter cloacae [7]) [µg/mL] | MIC (Escherichia coli [8]) [µg/mL] | MIC (Streptococcus pyogenes) [µg/mL] | MIC (Haemophilus influenzae) [µg/mL] | MIC (Klebsiella pneumoniae [9]) [µg/mL] | MIC (Klebsiella pneumoniae [10]) [µg/mL] | MIC (Citrobacter koseri [11]) [µg/mL] | MIC (Enterobacter cloacae [12]) [µg/mL]
1 | CCN1CCN(C(=O)N[C@@H](C(=O)N[C@@H]2C(=O)N3[C@@H]2C(O)[C@H](C)[C@@H]3C(=O)OCOC(=O)C(C)(C)C)c2ccccc2)C(=O)C1=O (stereo partly drawn) | – | – | 6.25 | 200 | 25 | 25 | < 0.39 | > 200 | 12.5 | > 200 | – | – | – | 12.5 | 12.5 | –
2 | N[C@@H](C(=O)N[C@@H]1C(=O)N2C(C(=O)O)=C(Cl)CS[C@H]12)c1ccccc1 [CEFACLOR ANHYDROUS] | – | – | 3.12 | > 200 | 1.56 | – | > 200 | 3.12 | > 200 | 50 | 0.05 | 3.12 | 1.56 | – | – | –
3 | CC1(C)S[C@@H]2[C@H](NC(=O)COc3ccccc3)C(=O)N2[C@H]1C(=O)O [PENICILLIN V] | > 200 | – | 100 | > 200 | < 0.025 | > 200 | > 200 | 50 | – | > 200 | < 0.025 | 6.25 | > 200 | > 200 | – | > 200
4 | C[C@@H](O)[C@H]1C(=O)N2C(C(=O)O)=C(SCCN)C[C@H]12 [THIENAMYCIN] | – | – | 0.1 | 3.12 | < 0.025 | – | 6.25 | < 0.025 | 0.39 | 0.39 | < 0.025 | 0.78 | 0.2 | – | – | –

Now from value to compound:

Row | MIC (Citrobacter koseri [1]) [µg/mL] | MIC (Klebsiella pneumoniae [2]) [µg/mL] | MIC (Escherichia coli [3]) [µg/mL] | MIC (Pseudomonas aeruginosa) [µg/mL] | MIC (Staphylococcus aureus [4]) [µg/mL] | MIC [5] [µg/mL] | MIC (Morganella morganii) [µg/mL] | MIC (Staphylococcus aureus [6]) [µg/mL] | MIC (Enterobacter cloacae [7]) [µg/mL] | MIC (Escherichia coli [8]) [µg/mL] | MIC (Streptococcus pyogenes) [µg/mL] | MIC (Haemophilus influenzae) [µg/mL] | MIC (Klebsiella pneumoniae [9]) [µg/mL] | MIC (Klebsiella pneumoniae [10]) [µg/mL] | MIC (Citrobacter koseri [11]) [µg/mL] | MIC (Enterobacter cloacae [12]) [µg/mL] | Structure (SMILES)
5 | > 200 | > 200 | > 200 | > 200 | 100 | > 200 | > 200 | > 200 | > 200 | > 200 | – | – | – | – | – | – | C[C@H]1C(=O)[C@@H]2[C@H](NC(=O)OCc3ccccc3)C(=O)N2[C@H]1C(=O)OCOC(=O)C(C)(C)C
6 | – | – | 6.25 | 100 | 3.12 | – | 50 | 1.56 | 12.5 | 6.25 | 0.78 | 6.25 | 6.25 | – | – | – | CC1=C(C(=O)OCOC(=O)C(C)(C)C)N2C(=O)[C@H]([C@@H](C)O)[C@H]2C1O (stereo partly drawn)
7 | – | – | > 200 | > 200 | > 200 | > 200 | > 200 | > 200 | > 200 | > 200 | – | – | – | > 200 | > 200 | – | CC(=O)OC1[C@H](C)C(C(=O)OCOC(=O)C(C)(C)C)N2C(=O)[C@H](NC(=O)COc3ccccc3)[C@@H]12 (stereo partly drawn)
8 | > 200 | > 200 | > 200 | > 200 | 25 | > 200 | > 200 | 50 | > 200 | > 200 | – | – | – | – | – | – | C[C@H]1C(O)[C@@H]2[C@H](NC(=O)COc3ccccc3)C(=O)N2[C@H]1C(=O)OCOC(=O)C(C)(C)C (stereo partly drawn)
